The record followed here is ChEMBL document CHEMBL3352795, “Discovery of novel 1,5-benzodiazepine-2,4-dione derivatives as potential anticancer agents” (Bioorg Med Chem Lett, 2014).

What is called IC50 is the concentration that gives 50% inhibition.

Common to all, as to type: functional, cell-based
The subject of assay [1] is A549. The assay is described as follows: Anticancer activity against human A549 cells assessed as growth inhibition after 48 hrs by MTT assay. The conditions noted are these: A549, 48 h. The procedure, abridged: (§1)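 Standard MTT assay on cells incubated with compound for 48 h, with 5-fluorouracil as the positive control. Results are reported as IC50.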
In general terms: Formazan colour is commonly taken as a measure of viable cells.

The nature of assay [2]: Anticancer activity against human HCT116 cells assessed as growth inhibition after 48 hrs by MTT assay. The note with it: HCT-116, 48 h. The procedure, abridged:
as §1

Assay [3] has as its system MCF7. The assay is described as follows: Anticancer activity against human MCF7 cells assessed as growth inhibition after 48 hrs by MTT assay. The note with it: MCF7, 48 h. The method, boiled down:
as §1

For assay [4], the system named is HeLa. The assay is described as follows: Anticancer activity against human HeLa cells assessed as growth inhibition after 48 hrs by MTT assay. The procedure, abridged:
as §1

The nature of assay [5]: Anticancer activity against mouse LL/2 cells assessed as growth inhibition after 48 hrs by MTT assay. The note with it: Lewis lung carcinoma. The procedure, abridged:
as §1

Structures are written as SMILES. In brackets after ≈: the same amount, converted by molar mass.

For the compound `CC(C)NC(=O)c1cccc2c1NC(=O)C(C(C)(C)C(=O)NCc1ccccc1)C(=O)N2` (centres undefined), the IC50 in assay [1] was > 100 µg/mL.

Take `CC(C)(C)NC(=O)c1cccc2c1NC(=O)C(C(C)(C)C(=O)NCc1ccccc1)C(=O)N2` (centres undefined): in assay [1], the IC50 is > 100 µg/mL.

Regarding `CC(C)(C(=O)NCc1ccccc1)C1C(=O)Nc2cccc(C(=O)NC3CC3)c2NC1=O` (centres undefined), in assay [1], the half-maximal inhibitory concentration (IC50) was > 100 µg/mL.

As to `CC(C)(C(=O)NCc1ccccc1)C1C(=O)Nc2cccc(C(=O)NCc3ccccc3)c2NC1=O` (centres undefined), the IC50 in assay [2] is 85 µg/mL (≈ 175 µM); in assay [3], 91.2 µg/mL (≈ 188 µM); in assay [4], 42 µg/mL (≈ 86.7 µM); in assay [5] it was 48.5 µg/mL (≈ 100 µM); in assay [1], 45.3 µg/mL (≈ 93.5 µM).

Take `CC(C)(C(=O)NCc1ccccc1)C1C(=O)Nc2cccc(C(=O)NCc3cccc(C(F)(F)F)c3)c2NC1=O` (centres undefined): the IC50 came to 46.1 µg/mL (≈ 83.4 µM) in assay [2]; 36.1 µg/mL (≈ 65.3 µM) in assay [3]; 8.1 µg/mL (≈ 14.7 µM) in assay [4]; 30.5 µg/mL (≈ 55.2 µM) in assay [5]; 80.5 µg/mL (≈ 146 µM) in assay [1].

For the compound `Cc1ccc(CNC(=O)c2cccc3c2NC(=O)C(C(C)(C)C(=O)NCc2ccccc2)C(=O)N3)cc1Cl` (centres undefined), the concentration for half-maximal inhibition (IC50) is > 100 µg/mL in assay [2]; 87 µg/mL (≈ 163 µM) in assay [3]; 16.7 µg/mL (≈ 31.3 µM) in assay [4]; 58.3 µg/mL (≈ 109 µM) in assay [5]; 59.4 µg/mL (≈ 111 µM) in assay [1].

Take `CC(C)(C(=O)NCc1ccccc1)C1C(=O)Nc2cccc(C(=O)NCc3ccc(F)c(Cl)c3)c2NC1=O` (centres undefined): the IC50 in assay [2] came out at 49.9 µg/mL (≈ 92.9 µM); in assay [3], 68.2 µg/mL (≈ 127 µM); in assay [4], 21.1 µg/mL (≈ 39.3 µM); in assay [5], 66.8 µg/mL (≈ 124 µM); in assay [1], 68.1 µg/mL (≈ 127 µM).

For `Cc1ccc(CNC(=O)c2cccc3c2NC(=O)C(C(C)(C)C(=O)NCc2ccccc2)C(=O)N3)cc1` (centres undefined), the IC50 in assay [1] was > 100 µg/mL.

In the case of `CC(C)(C(=O)NCc1ccccc1)C1C(=O)Nc2cccc(C(=O)NCc3cc(F)ccc3F)c2NC1=O` (centres undefined), the half-inhibitory concentration (IC50) in assay [2] was found to be 80.1 µg/mL (≈ 154 µM); in assay [3], 74.8 µg/mL (≈ 144 µM); in assay [4] it was 25.1 µg/mL (≈ 48.2 µM); in assay [5] it was 40.2 µg/mL (≈ 77.2 µM); in assay [1], 43.1 µg/mL (≈ 82.8 µM).

For `CC(C)(C(=O)NCc1ccccc1)C1C(=O)Nc2cccc(C(=O)NCc3c(F)ccc(F)c3F)c2NC1=O` (centres undefined), the IC50 in assay [1] was 97.7 µg/mL (≈ 181 µM).

Consider `CC(C)(C(=O)NCc1ccccc1)C1C(=O)Nc2cccc(C(=O)NCc3ccccn3)c2NC1=O` (centres undefined), for which the 50% inhibitory concentration (IC50) in assay [1] was > 100 µg/mL.

For the compound `CC(C)(C(=O)NCc1ccccc1)C1C(=O)Nc2cccc(C(=O)Nc3ccccc3)c2NC1=O` (centres undefined), the concentration for half-maximal inhibition (IC50) was 26.6 µg/mL (≈ 56.5 µM) in assay [2]; 21.3 µg/mL (≈ 45.3 µM) in assay [3]; 41.9 µg/mL (≈ 89 µM) in assay [4]; 29.3 µg/mL (≈ 62.3 µM) in assay [5]; 85.3 µg/mL (≈ 181 µM) in assay [1].

Turning to `CC(C)(C(=O)NCc1ccccc1)C1C(=O)Nc2cccc(C(=O)Nc3cccc(C(F)(F)F)c3)c2NC1=O` (centres undefined), the IC50 in assay [2] was determined as 20.5 µg/mL (≈ 38.1 µM); in assay [3], 10 µg/mL (≈ 18.6 µM); in assay [4], 42 µg/mL (≈ 78 µM); in assay [5] it was 17.6 µg/mL (≈ 32.7 µM); in assay [1] it was 27.8 µg/mL (≈ 51.6 µM).

Regarding `CC(C)(C(=O)NCc1ccccc1)C1C(=O)Nc2cccc(C(=O)Nc3cccc(Cl)c3)c2NC1=O` (centres undefined), the IC50 was determined as 17.3 µg/mL (≈ 34.3 µM) in assay [2]; 11.2 µg/mL (≈ 22.2 µM) in assay [3]; 24 µg/mL (≈ 47.5 µM) in assay [4]; 17.1 µg/mL (≈ 33.9 µM) in assay [5]; 56.2 µg/mL (≈ 111 µM) in assay [1].

`CC(C)(C(=O)NCc1ccccc1)C1C(=O)Nc2cccc(C(=O)Nc3ccccc3F)c2NC1=O` (centres undefined): in assay [1], the IC50 stood at 96.1 µg/mL (≈ 197 µM).

For the compound `CC(C)(C(=O)NCc1ccccc1)C1C(=O)Nc2cccc(C(=O)Nc3ccc(C(F)(F)F)cc3)c2NC1=O` (centres undefined), in assay [1], the IC50 was > 100 µg/mL.

As to `CC(C)(C(=O)NCc1ccccc1)C1C(=O)Nc2cccc(C(=O)Nc3cccc(F)c3F)c2NC1=O` (centres undefined), the IC50 in assay [2] is 25 µg/mL (≈ 49.4 µM); in assay [3], 21 µg/mL (≈ 41.5 µM); in assay [4], 37.8 µg/mL (≈ 74.6 µM); in assay [5] it was 32.9 µg/mL (≈ 65 µM); in assay [1], 80.4 µg/mL (≈ 159 µM).

Consider `CC(C)(C(=O)NCc1ccccc1)C1C(=O)Nc2cccc(C(=O)Nc3ccc(F)cc3F)c2NC1=O` (centres undefined), for which the IC50 in assay [1] is > 100 µg/mL.

As for `CC(C)(C(=O)NCc1ccccc1)C1C(=O)Nc2cccc(C(=O)Nc3cc(Cl)ccc3F)c2NC1=O` (centres undefined), the IC50 was determined as 21.3 µg/mL (≈ 40.7 µM) in assay [2]; 20.4 µg/mL (≈ 39 µM) in assay [3]; 35.4 µg/mL (≈ 67.7 µM) in assay [4]; 19.3 µg/mL (≈ 36.9 µM) in assay [5]; 63.3 µg/mL (≈ 121 µM) in assay [1].

On to `CC(C)(C(=O)NCc1ccccc1)C1C(=O)Nc2cccc(C(=O)Nc3ccc(F)c(F)c3F)c2NC1=O` (centres undefined), for which, in assay [1], the IC50 was > 100 µg/mL.

As to `O=c1[nH]cc(F)c(=O)[nH]1` [FLUOROURACIL], the IC50 in assay [2] was 4.8 µg/mL (≈ 36.9 µM); in assay [3], 12.1 µg/mL (≈ 93 µM); in assay [4], 5.7 µg/mL (≈ 43.8 µM); in assay [5], 2.9 µg/mL (≈ 22.3 µM).
